Measured values: PubChem BioAssay
Records with an inconclusive call do not appear.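 How the source made its calls, unless noted: active means RAM network inhibition above 8.4% in each of two replicates, 3 SD over the compound average; inconclusive means above 8.4% inhibition in only one replicate; inactive means 8.4% inhibition or less in each replicate.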

Assays:
[1] = OD615 S. cerevisiae growth inhibition, permissive medium, pilot counter-assay, permissive growth control for S. cerevisiae lifespan shortening project (AID 705;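 active means growth inhibition above 25% in both replicates, a cutoff set 3 SD above the mean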); conditions: OD615, 24 h, at 10 µM, active compounds read high
Procedure, shortened: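 Material: engineered DeaD yeast; compound dosing: one dose 10 µM, DMSO 0.25% final; measure: yeast growth inhibition indicated by reduced 24 h OD615; detection: OD615 turbidity read; incubation: cells pre-grown 4 h, then 24 h compound exposure, 30 °C humidified; medium: permissive synthetic complete medium with raffinose and galactose carbon sources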

[2] = Restrictive medium S. cerevisiae growth inhibition, OD615, pilot screen of yeast lifespan reduction project, restrictive growth control (AID 706;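 active means growth inhibition above a set limit, 3 SD over mean compound inhibition, in both replicates, cut at about 43% in these data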;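 further: modified DeaD lifespan yeast strain shifted to restrictive glucose medium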); conditions: OD615, 48 h, at 10 µM, active compounds read high
Procedure, shortened: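 material = engineered S. cerevisiae DeaD strain | medium = glucose-based CSMM-D restrictive medium | times = 4 h pre-incubation, 48 h exposure at 30 °C | technique = OD615 absorbance reading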

[3] = viability gain of MRP-1-high H69AR cells under doxorubicin, pilot screen, MRP-1 activator project, CellTiter-Glo, duplicate (AID 807;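 active means viability increase at or above a cutoff of the median across tested compounds plus 3 SD, cut at about 8.5% in these data, passing the limit was not always enough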;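 further: compound pretreatment 18-22 h then 72 h combined with doxorubicin; 0% = doxorubicin alone and 100% = vehicle without doxorubicin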); conditions: H69AR viability with doxorubicin, CellTiter-Glo luminescence; at 10 µM; active compounds read high
[4] = growth suppression of beta-catenin knockout HCT116, pilot screen, human colon tumor cells (AID 823;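 active means cell viability at or below a set limit in both duplicate runs, the limit being the all-compound median minus 4 SD, cut at about 23% in these data, passing the limit was not always enough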;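 further: 0% = wells killed by 20 µM Hyamine and 100% = untreated DMSO cell wells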); conditions: CellTiter-Glo, 60 h, at 10 µM, active compounds read low
[5] = growth suppression of PTEN-deleted HCT116, pilot screen, cell-based, HCT116 clonal line, CellTiter-Glo (AID 824;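 active means viability at or below 27.92% in each of two runs, the all-compound median minus 4 SD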;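 further: 0% = 20 µM Hyamine control and 100% = vehicle cell control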); conditions: 60 h, at 10 µM, active compounds read low
[6] = inhibitors of the yeast RAM network, pilot screen, dse1pr::URA3 reporter, 5-FOA selection (AID 869;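 active means inhibition over a set limit, the all-compound mean plus 3 SD, in both replicate runs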;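 further: 0% = DMSO wells with no growth and 100% = 10 µM 1-NA-PP1 with full growth; RAM network block rescues cells from 5-FOA so hits raise OD615 growth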); conditions: S. cerevisiae dse1pr::URA3 5-FOA growth, OD615, 2 d; at 10 µM; active compounds read high; strain carries analog-sensitive mutant Cbk1 kinase
[7] = RAM signaling pathway blockade in yeast – S. cerevisiae, Pdr1DBD-CYC8 efflux-inhibited sensitized strain, primary screen (AID 1298);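 further: 0% = DMSO untreated cells without growth and 100% = 10 µM 1-NA-PP1 full growth; higher means more yeast growth rescued from 5-FOA killing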; conditions: S. cerevisiae cbk1-as DSE1-URA3 strain, 5-FOA growth OD615, 2 d; at 50 µM; active compounds read high

COc1cc(CN2CCN(c3cccc(C)c3C)CC2)cc(Br)c1O
inactive: growth inhibition [1] -4.04% | growth inhibition [2] 0.7% | viability increase [3] -2.57% | viability [4] 80.7% | viability [5] 86.6% | inhibition [6] -0.235% | RAM network inhibition [7] 1.51%

CCOc1ccc(NC(=O)CCS(=O)(=O)c2cccc3nsnc23)cc1
inactive: growth inhibition [1] -1.9% | growth inhibition [2] -3.6% | viability increase [3] -3.08% | viability [4] 101% | viability [5] 93.7% | inhibition [6] 1.31% | RAM network inhibition [7] 2.36%

COc1cccc(-c2nc(CS(=O)(=O)CC(=O)NCCC(C)C)c(C)o2)c1
inactive: growth inhibition [1] 3.72% | growth inhibition [2] 7.53% | viability increase [3] 0.8% | viability [4] 94% | viability [5] 89.1% | inhibition [6] 0.36% | RAM network inhibition [7] 1.13%

CC(C)N1C(=O)CCC1C(=O)NCc1ccccc1Cl (stereo not drawn)
inactive: growth inhibition [1] -8.36% | growth inhibition [2] -6.72% | viability increase [3] -2.27% | viability [4] 96% | viability [5] 98.9% | inhibition [6] 1.68% | RAM network inhibition [7] 0.01%

CCOc1ccc(S(=O)(=O)N(CC(=O)O)c2ccccc2)cc1
inactive: growth inhibition [1] -1.83% | growth inhibition [2] -7.26% | viability increase [3] -2.11% | viability [4] 102% | viability [5] 93.6% | inhibition [6] 1.07% | RAM network inhibition [7] 2.61%

Cc1nn(Cc2ccccc2)c(N)c1-c1ccccc1
inactive: growth inhibition [1] -8.39% | growth inhibition [2] -9.23% | viability increase [3] -0.57% | viability [4] 95.2% | viability [5] 87.1% | inhibition [6] 2.53% | RAM network inhibition [7] 2.53%

CC(=O)C1C(c2ccc(OC(F)F)cc2)NC(=O)NC1(O)C(F)(F)F (stereo not drawn)
inactive: growth inhibition [1] 3.71% | growth inhibition [2] -6.05% | viability increase [3] 0.74% | viability [4] 107% | viability [5] 97.4% | inhibition [6] 0.31% | RAM network inhibition [7] 5.93%

c1ccc(-c2cnn3nnnc3n2)cc1
inactive: growth inhibition [1] 0.085% | growth inhibition [2] -12.7% | viability increase [3] -1.17% | viability [4] 102% | viability [5] 97.9% | inhibition [6] 1.85% | RAM network inhibition [7] 1.66%

CCNC(=O)COc1ccc2ccccc2c1
inactive: growth inhibition [1] -2.77% | growth inhibition [2] 3.62% | viability increase [3] 0.99% | viability [4] 97.4% | viability [5] 99.6% | inhibition [6] 1.06% | RAM network inhibition [7] 1.53%

CCOC(=O)c1sc2nc3n(c(=O)c2c1C)CCCCC3
inactive: growth inhibition [1] -4.76% | growth inhibition [2] 5.75% | viability increase [3] 6.25% | viability [4] 87.5% | viability [5] 103% | inhibition [6] 0.475% | RAM network inhibition [7] 4.46%

COc1cccc(-c2nc(C(N)=O)c3[nH]c(=O)n(-c4ccccc4)c3n2)c1OC
inactive: growth inhibition [1] -8.87% | growth inhibition [2] -8.02% | viability increase [3] -4.58% | viability [4] 99.4% | viability [5] 95.9% | inhibition [6] 3.04% | RAM network inhibition [7] -0.2%

COc1ccc(C(=O)N2CCN(c3ccc(C)cc3)CC2)cc1OC
inactive: growth inhibition [1] -10.4% | growth inhibition [2] -14.2% | viability increase [3] -1.27% | viability [4] 103% | viability [5] 90.2% | inhibition [6] 0.81% | RAM network inhibition [7] 3.75%

Cc1cc(Nc2ccc(C)c(C)c2)n2nc(C)nc2n1
inactive: growth inhibition [1] 6.21% | growth inhibition [2] 10.1% | viability increase [3] -4.63% | viability [4] 105% | viability [5] 96.9% | inhibition [6] 0.77% | RAM network inhibition [7] 3.69%

Cn1c(NC(=O)C2CCCO2)cc(=O)n(C)c1=O (stereo not drawn)
inactive: growth inhibition [1] 0.76% | growth inhibition [2] 1.36% | viability increase [3] -0.7% | viability [4] 103% | viability [5] 99.8% | inhibition [6] 0.565% | RAM network inhibition [7] -0.47%

CN(C)C(=O)N1CCC(C(=O)NCc2ccc(F)cc2)CC1
inactive: growth inhibition [1] 4.29% | growth inhibition [2] 9.94% | viability increase [3] -1.51% | viability [4] 104% | viability [5] 94.7% | inhibition [6] 0.865% | RAM network inhibition [7] 5.08%

O=C(CC1c2ccccc2Oc2ccccc21)N1CCN(c2ccccn2)CC1
inactive: growth inhibition [1] -16.3% | growth inhibition [2] -10.3% | viability increase [3] -3.24% | viability [4] 71.6% | viability [5] 70.5% | inhibition [6] 1.08% | RAM network inhibition [7] 4.78%

COc1ccc(NC(=O)CN2CC(c3ccccc3)CC2=O)cc1OC (stereo not drawn)
inactive: growth inhibition [1] -17.9% | growth inhibition [2] -15.6% | viability increase [3] -1.08% | viability [4] 104% | viability [5] 95.1% | inhibition [6] 0.27% | RAM network inhibition [7] 2.86%

COc1ccc(-n2c(Cc3cccn3C)nnc2SCC(=O)Nc2ccc(C(C)=O)cc2)cc1
inactive: growth inhibition [1] 3.63% | growth inhibition [2] 17.8% | viability increase [3] -3.67% | viability [4] 99.4% | viability [5] 90.8% | inhibition [6] 1.6% | RAM network inhibition [7] 3.56%

CC(=O)c1ccc(OCCCC(=O)NCC(c2ccco2)N(C)C)cc1 (stereo not drawn)
inactive: growth inhibition [1] 4.54% | growth inhibition [2] -0.015% | viability increase [3] -4.73% | viability [4] 68.9% | viability [5] 85.3% | inhibition [6] 0.755% | RAM network inhibition [7] 1.98%
